An excerpt weighted towards active compounds, which were near 2.5% of everything screened.
SENP8 block-1 – blocks human SENP8 cleavage of Nedd8 substrate; Q96LD8; recombinant SENP8, Nedd8 substrate fluorescence; inhibition, % at 20 µM; hit rate 0.64% among 360,000; in the data active = inhibition mostly above about 40%, no sharp cut-off; inactive = mostly below about 27%
SENP6 block – blocks the human protease SENP6; Recombinant SENP6 catalytic domain, aminoluciferin luminescence; inhibition, % at 10 µM; hit rate 1.8% among 330,000; AID 2599;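 active = inhibition above about 50% at the single tested dose, limit read from the data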;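 note: plate controls were DMSO wells with enzyme for no effect and DMSO wells lacking enzyme for full effect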
Target sequence (Q9GZR1 628-1112 limits assumed): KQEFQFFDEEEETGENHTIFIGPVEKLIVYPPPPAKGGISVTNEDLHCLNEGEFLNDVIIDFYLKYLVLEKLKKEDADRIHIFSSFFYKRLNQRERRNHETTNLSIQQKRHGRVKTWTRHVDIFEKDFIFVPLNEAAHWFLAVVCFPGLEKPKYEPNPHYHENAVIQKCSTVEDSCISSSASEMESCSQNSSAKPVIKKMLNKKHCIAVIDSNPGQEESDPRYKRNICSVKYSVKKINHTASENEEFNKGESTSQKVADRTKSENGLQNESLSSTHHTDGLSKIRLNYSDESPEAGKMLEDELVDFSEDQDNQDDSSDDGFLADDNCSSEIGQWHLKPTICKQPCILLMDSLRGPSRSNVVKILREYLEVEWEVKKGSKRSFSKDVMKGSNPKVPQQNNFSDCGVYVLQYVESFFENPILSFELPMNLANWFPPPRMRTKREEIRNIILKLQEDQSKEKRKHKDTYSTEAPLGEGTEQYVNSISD
SENP1 inh – inhibitors of human SENP1 SUMO protease catalytic domain. recombinant SENP1 catalytic domain, CyPet-SUMO1-YPet FRET cleavage. Q9P0U3. hit rate 0.21% among 360,000. inhibition, % at 10 µM;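 active = inhibition at least 30% at 10 µM, raw YFP signal under a set limit, fluorescence ratio 0.5 to 1.5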;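 note: 0% = enzyme with DMSO and 100% = no enzyme wells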
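system = hSENP1 catalytic domain, recombinant | reagent = SFCypet-SUMO1-SFYpet substrate at 25 nM | doses = one dose per compound, 10 µM, 0.5% DMSO | incubation = enzyme reaction for 50 min at room temperature, dark | measured by = FRET, CFP and YFP emission | controls = no-enzyme low, enzyme-DMSO high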
SENP8 block-2 – SENP8 protease inhibition; Q96LD8; purified SENP8, Z-RLRGG-aminoluciferin cleavage, luminescence; inhibition, % at 10 µM; hit rate 1.2% among 330,000; AID 2540; in the data active = inhibition above about 50%
SENP7 inh – blocks the human protease SENP7; hit rate 1.5% among 330,000; Q9BQF6; inhibition, % at 5 µM; recombinant SENP7, Z-RLRGG-aminoluciferin luminescence, 40 min;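 active = inhibition above about 50% at the single test dose, limit read from the data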;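 note: plate controls were DMSO with enzyme for no effect and no enzyme buffer wells for full effect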
SENP8 confirm – confirmation of human SENP8 protease inhibitors; shares compounds with SENP7 inh; Recombinant SENP8, Z-RLRGG-aminoluciferin luminescence, 60 min; inhibition, % at 12.5 µM; hit rate 40% among 6,200; AID 488912;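 active = mean inhibition across replicates above about 50%, limit read from the data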
SENP6 confirm – confirmation of human SENP6 protease inhibitors. recombinant SENP6, Z-RLRGG-aminoluciferin luminescence. hit rate 58% among 6,200. shares compounds with SENP7 inh. inhibition, % at 12.5 µM. AID 488915
SENP7 confirm – human SENP7 inhibition, confirmed | shares compounds with SENP7 inh | recombinant SENP7, Z-RLRGG-aminoluciferin luminescence, 40 min | inhibition, % at 12.5 µM | hit rate 69% among 6,200 | AID 488917
Casp3 select – inhibits human caspase-3 in SENP selectivity test | shares compounds with SENP7 inh | purified caspase-3, Z-DEVD-aminoluciferin luminescence, 60 min | inhibition, % at 12.5 µM | hit rate 60% among 6,200;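 active = mean inhibition above about 50%, limit read from the data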;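 note: plate controls were enzyme with DMSO for no effect and wells without caspase-3 for full effect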
Target sequence (P42574 28-227 limits assumed): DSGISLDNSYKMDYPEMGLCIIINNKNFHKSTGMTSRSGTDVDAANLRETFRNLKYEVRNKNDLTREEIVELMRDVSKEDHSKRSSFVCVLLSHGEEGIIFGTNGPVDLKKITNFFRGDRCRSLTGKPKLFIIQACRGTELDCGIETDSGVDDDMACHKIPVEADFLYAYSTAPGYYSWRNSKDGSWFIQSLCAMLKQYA
SENP luc ctr – luminescence interference (SENP counter-screen). shares compounds with SENP7 inh. Pre-incubated SENP8/Z-RLRGG-aminoluciferin, luciferase luminescence interference. inhibition, % at 12.5 µM. hit rate 39% among 6,200. AID 488919;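 active = mean inhibition above about 50% when retested at one dose, limit read from the data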;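 note: plate controls were DMSO wells with completed reaction for no effect and substrate without enzyme for full effect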
An asterisk follows results filed as active; . = no result given.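 Rule for the calls, unless noted: active = mean inhibition above about 50% in the one-dose retest (limit read from the data); inactive = the rest.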

SMILES | SENP8 block-1 | SENP6 block | SENP1 inh | SENP8 block-2 | SENP7 inh | SENP8 confirm | SENP6 confirm | SENP7 confirm | Casp3 select | SENP luc ctr
COc1ccc(-c2csc(N3CCSCC3)n2)cc1 | 10.6 | -30.1 | 1.7 | -4.4 | -1.9 | . | . | . | . | .
Clc1ccc2nc(-c3ccc(Br)s3)cn2c1 | -292.1 | 80.0* | 2.2 | 63.3* | 4.9 | 14.4 | 68.8* | 86.5* | 48.7 | 15.1
Cc1ccc2oc(-c3ccc(NC(=O)CC(C)C)cc3)nc2c1 | -302.3 | -25.1 | -0.2 | -3.5 | -0.8 | . | . | . | . | .
Cc1ccc(NC(=O)c2cccc(Oc3ccc([N+](=O)[O-])cc3)c2)c(C(=O)O)c1 | 16.0 | 42.0 | 2.2 | 23.8 | 2.1 | . | . | . | . | .
Cc1ccc(OCCC(=O)N(CCC(C)C)c2c(N)n(Cc3ccccc3)c(=O)[nH]c2=O)cc1 | -12.2 | -1.7 | -5.1 | -3.7 | 0.9 | . | . | . | . | .
CC1(C(=O)Nc2cccc(Oc3ccccc3)c2)CCN1Cc1cc2ccccc2o1 (centres undefined) | 6.0 | . | 0.5 | . | . | . | . | . | . | .
CCc1ccc(S(=O)(=O)Nc2cc(SCC(=O)O)c(O)c3ccccc23)cc1 | 32.9 | 72.7* | -1.0 | 28.1 | 30.3 | 14.9 | 36.6 | 12.2 | -0.2 | 8.0
O=c1c2c(nc3n1CCCCC3)sc1c(O)c(Br)ccc12 | 6.5 | 64.5* | -0.3 | 26.2 | 33.6 | 58.7* | 58.8* | 86.8* | 69.3* | 13.9
Cc1ccc(-c2cc(-c3ccccc3)no2)cc1 | 12.4 | 96.6* | -1.5 | 92.2* | 98.0* | -23.4 | 29.4 | 70.7* | 26.2 | 23.6
O=C(Nc1ccc(F)cc1)Oc1ccc[nH]c1=O | 27.3 | 42.8 | 3.9 | -3.9 | 53.1* | 4.1 | 4.6 | 22.3 | 18.8 | 21.0
CC(C)(C)c1ccc(C(=O)Nc2ccc(Cl)cc2)cc1 | 5.3 | 6.8 | 1.4 | 7.3 | 10.2 | . | . | . | . | .
N/C(=N\OC(=O)c1ccc2c(c1)OCO2)c1cccnc1 | 13.5 | 74.3* | 1.6 | 50.8* | 80.4* | 57.7* | 57.1* | 86.8* | 87.8* | 69.3*
O=C(O/N=C1/CCCc2occc21)c1ccc(F)cc1 | 10.6 | 87.3* | 3.2 | 83.3* | 88.4* | 36.6 | 87.9* | 79.3* | 65.8* | 17.4
O=C(Nc1ccccc1)c1cc2ccc3ccccc3c2s1 | -7.0 | 16.8 | 1.3 | 0.2 | 69.3* | -6.4 | 9.2 | 2.2 | 34.3 | 8.4
O=C(Nc1cccc(-c2nn[nH]n2)c1)c1ccc(Cl)s1 | 1.9 | 50.8* | -2.0 | 22.4 | 15.8 | 42.0 | 36.5 | 72.4* | 35.1 | 58.3*
Cc1[nH]n(-c2ccc([N+](=O)[O-])cc2)c(=O)c1/C=N/N1CCOCC1 | 32.1 | 78.4* | 0.7 | 44.2 | 57.6* | -7.8 | -5.3 | 16.9 | 36.1 | 39.8
Oc1ccc(Br)cc1CNc1cccc2cccnc12 | -8.4 | 78.4* | -11.6 | 79.9* | 70.5* | 9.4 | 29.2 | 6.6 | 1.5 | 1.3
Cc1ccc(Nc2nc3nonc3[nH]c2=O)cc1C | 6.9 | 70.4* | -3.6 | 47.8 | 38.9 | 65.3* | 62.3* | 80.4* | 64.2* | 71.7*
NC1=Nc2cccc3cccc1c23 | -351.2 | 66.2* | -34.1 | 10.9 | 1.5 | 1.3 | 23.3 | 9.4 | 3.0 | 1.7
O=C(Nc1ccc(N2CCOCC2)cc1)c1ccc(Br)o1 | 4.1 | 44.8 | 0.5 | 32.6 | 49.6 | . | . | . | . | .
O=C(COc1ccc(F)cc1Br)NCCCN1CCCC1=O | -1.5 | -1.9 | 1.3 | 12.1 | 1.7 | . | . | . | . | .
Cc1nc(-c2ccccc2)sc1C1(C)CC(c2ccc(OC(F)(F)F)cc2)=NO1 (centres undefined) | -1.2 | -9.8 | 1.3 | -15.7 | -6.2 | . | . | . | . | .
Cc1cc(C)c2sc(NC(=O)C3=COCCO3)nc2c1 | -27.0 | 66.8* | -1.8 | 44.7 | 62.4* | 44.1 | 65.1* | 88.8* | 56.5* | 44.7
Cc1cc(C)c2nc(N3CCCC(C(=O)NC4CCCC4)C3)sc2c1 (centres undefined) | -4.2 | -0.8 | -0.4 | -2.2 | -2.4 | . | . | . | . | .
O=C(O)c1ccc(COc2c(F)c(F)cc(F)c2F)cc1 | 9.3 | 80.1* | 1.3 | 40.7 | 48.4 | 66.3* | 66.7* | 89.6* | 90.2* | 78.6*
SMILES | SENP8 block-1 | SENP6 block | SENP1 inh | SENP8 block-2 | SENP7 inh | SENP8 confirm | SENP6 confirm | SENP7 confirm | Casp3 select | SENP luc ctr
O=C(Nc1ccc(Cl)c([N+](=O)[O-])c1)c1ccco1 | 18.0 | -1.6 | 2.1 | -26.5 | 0.8 | . | . | . | . | .
COCCN1CC(C(=O)NCc2ncccc2C)CCC1=O (centres undefined) | 8.8 | 6.5 | 1.6 | 2.0 | -4.5 | . | . | . | . | .
Cc1cc(C)c(C(=O)Nc2ccc3c(c2)OCCO3)c(C)c1 | 23.2 | . | -1.8 | . | . | . | . | . | . | .
NC(=O)C1CCN(C2=C(NS(=O)(=O)c3ccccc3)C(=O)c3ccccc3C2=O)CC1 | 36.1 | 2.6 | 2.2 | 13.7 | 15.5 | . | . | . | . | .
Nc1[nH]nc2c1NN(c1ccc(Cl)cc1Cl)N2 | 14.7 | 65.0* | 0.8 | 37.1 | 39.1 | -3.3 | -5.1 | -5.9 | -3.2 | 0.0
Cc1cc(-c2nc(-c3ccncc3)no2)ccc1[N+](=O)[O-] | 12.9 | 59.5* | 0.9 | 54.5* | 60.7* | 8.7 | 8.6 | 16.2 | 11.7 | 11.3
COC(=O)c1ccc(NC(=O)Cc2ccc(F)cc2)cc1 | 13.2 | -10.3 | 0.3 | -6.8 | 0.7 | . | . | . | . | .
COc1ccc(/C(C)=N/NC(=O)CNC(=O)/C=C\c2ccccc2)c(OC)c1 | 15.9 | -4.4 | 1.1 | -2.5 | -10.0 | . | . | . | . | .
COc1ccc(N=Cc2c(O)c3ccccc3n2C(C)=O)cc1 | -91.4 | 33.1 | -34.6 | 5.2 | 2.2 | . | . | . | . | .
O=C(Nc1ccccc1)Nc1ccc(C(=O)N2CCOCC2)cc1 | 19.1 | 58.5* | 0.3 | 60.8* | 81.8* | 80.9* | 81.2* | 96.6* | 93.4* | 82.2*
Cc1[nH]n(C(N)=S)c(=O)c1N=Nc1ccc(S(=O)(=O)N2CCCCCC2)cc1 | 36.9 | 72.8* | 3.1 | 49.0 | 26.4 | 50.7* | 43.4 | 48.5 | 45.2 | 19.7
CCOc1ccccc1Nc1nc(-c2sc(NC(=O)c3cccc(Cl)c3)nc2C)cs1 | -95.0 | 84.1* | -8.3 | 68.3* | 77.0* | -18.9 | -9.6 | -4.3 | 14.7 | 7.5
NC(=O)NN=C1CCC(OCc2ccccc2)CC1CC(=O)O (centres undefined) | 17.2 | . | 3.0 | . | . | . | . | . | . | .
Cc1ccc(NC(=O)c2csc(-c3ccccc3)c2C)cc1 | 9.8 | . | 3.4 | . | . | . | . | . | . | .
COC(=O)c1c[nH]n2c(=O)cc(C)nc12 | 2.3 | -3.4 | 1.3 | -4.3 | 7.3 | . | . | . | . | .
CS(=O)(=O)N1CCCC(C(=O)NCCCN2CCOCC2)C1 (centres undefined) | 9.5 | -2.6 | 0.2 | -0.3 | 7.3 | . | . | . | . | .
